Laboratory results reported in ChEMBL document CHEMBL4513216, “Probing the Open Global Health Chemical Diversity Library for Multistage-Active Starting Points for Next-Generation Antimalarials” (ACS Infect Dis, 2020).

Test: Toxicity liver stage against HepG2, at 10uM
Type: cell-based
Parameters: test concentration 10 uM, cell line HepG2-A16-CD81EGFP
Conditions: human, HepG2-A16-CD81EGFP cells; read-out: INHIBITION
Procedure, shortened: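 Uninfected HepG2-A16-CD81EGFP cells, 3 × 10^3 per well, 1536-well, plated on prespotted compound at 10 μM final, parasite-free screening media added to match infected plates; puromycin 10 μM positive, DMSO 0.5% negative; run in parallel with 48 h PbLuc assay at 37 °C, 5% CO2; viability by CellTiter-Glo luminescence, normalized to controls.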

SMILES | cytotoxicity at 10 µM
Fc1ccc(C2CN(c3ncnc4nc[nH]c34)CCO2)cc1 (configuration not stated) | 13.1%
O=C1CC2(CCN(C(=O)c3ccncc3)CC2)Oc2c(Cl)cc(Cl)cc21 | 5.17%
CC(C)(C)n1ncc2c1NC(=O)CSC2c1ccc2c(c1)OCCO2 (configuration not stated) | -1.74%
O=C(C1CC1)N1CCN(c2ccc(-n3cncn3)nn2)CC1 | -4.83%
O=C([C@H]1CCCO1)N1Cc2nccn2CC(COc2cccnc2)C1 (some centres not stated) | 7.45%
O=C(C1CCOCC1)N1CCc2ncnc(-c3ccccc3)c2CC1 | -6.09%
O=C(Cc1ccccc1)N1CCn2cc(Cn3cncn3)nc2C1 | -137%
CCOc1ccc(NC(=O)c2cc3c([nH]c2=O)CCC3)cc1 | 6.5%
Cc1cccc(COC[C@]23COC[C@H]2CN(C(=O)c2ccsc2)C3)n1 | -7.85%
O=C(N[C@@H]1CN(Cc2cccs2)[C@@H]2CCCO[C@@H]21)C1CC1 | 3.63%
CN(C)c1ncc(-c2ccc(C(N)=O)cc2)c(C2CNCCO2)n1 (configuration not stated) | -1.42%
COC1CCCOC12CCN(C(=O)c1ccc3[nH]nnc3c1)CC2 (configuration not stated) | -3.97%
CNc1cc(C2CN(C(=O)c3ccn(C)n3)CCO2)nc(C)n1 (configuration not stated) | 12.6%
O=C(c1cncs1)N1CCCC1c1ccn[nH]1 (configuration not stated) | -11.9%
CCCC(=O)N1CCC(c2ncc3c(n2)CCNC3)CC1 | -23.1%
Cc1ncncc1C(=O)N1CCCC(c2[nH]ncc2S(C)(=O)=O)C1 (configuration not stated) | -4.41%
CC1CS(=O)(=O)CCN1Cc1ccccc1N(C)C (configuration not stated) | 5.29%
COc1ccccc1CC(NC(=O)N1CCC[C@@H]1CO)C(C)C (some centres not stated) | 3.34%
Cc1cscc1C(=O)Nc1cncnc1N(C)C | 0.137%
CN(C)C(=O)CN(C)C(=O)c1cccn1CCc1ccccc1 | 1.17%
CN(C)S(=O)(=O)c1ccc(=O)n(CC2CCCO2)c1 (configuration not stated) | -3.54%

SMILES | cytotoxicity at 10 µM
Cc1ccc(C(=O)NCCS(=O)(=O)N2CCSCC2)n1C | -0.506%
CCN(CC)c1ccc(CNC(=O)c2ccc(=O)[nH]n2)cn1 | 4.16%
COCCCNC1CCCN(c2ccc(C)nn2)C1 (configuration not stated) | -9.9%
Cc1cc2n(n1)CC(CNC1CCN(C3CC3)CC1)CN2 (configuration not stated) | 4.16%
Cc1nc(CN2CCC(CNC(=O)Nc3ccccc3)CC2)oc1C | 3.54%
Cn1cc(-c2csc(N3CCN(c4nccs4)CC3)n2)cn1 | 6.23%
CCc1noc(CN2CCC(NC(=O)c3ccc(C)s3)CC2)n1 | -5.04%
COc1ccsc1C(=O)Nc1cc(CN2CCOCC2)ccc1C | -0.0813%
COc1ccc(F)cc1CSCC(=O)N(CCC#N)CCC#N | 0.0531%
Cc1ccc(O)c(C(=O)N2CCCC2c2nncn2CC(C)C)c1 (configuration not stated) | -3.27%
O=C1CCc2cc(OCCN3CCc4cncnc4C3)ccc2N1 | -7.2%
Cc1ccc(-n2ccnc2)c(C(=O)NCCCN(C)C)c1 | -152%
CC(C)Oc1ccc(-c2csc(Cn3ccc(=O)[nH]c3=O)n2)cc1 | 0.137%
NC(=O)NC(=O)CCSCc1cc(F)cc2cccnc12 | 1.88%
Cc1ccc(-c2n[nH]cc2CNCC2CCS(=O)(=O)C2)o1 (configuration not stated) | 12.4%
CN(CC(N)=O)C(=O)c1cnc(-c2ccc(Cl)s2)s1 | -5.02%
c1csc(N2CCN(c3nccn4cnnc34)CC2)n1 | -5.81%
CCc1noc(C(C)N(C)CC(=O)Nc2cccc(C)n2)n1 (configuration not stated) | 0.407%
Cc1n[nH]c(C2CN(C(=O)CCc3ccco3)CCO2)n1 (configuration not stated) | -1.95%
COCCOCC(=O)Nc1ccc(C)cc1F | -3.81%
Cc1ccc(CN2C[C@@H](C(=O)O)[C@H](c3cccnc3)C2)s1 | 4.17%

SMILES | cytotoxicity at 10 µM
O=C(c1cccc(S(=O)(=O)NCCc2nccs2)c1)N1CCOCC1 | -4.19%
O=C1CN(C(=O)CC2C(=O)NCCN2CC2CCCCC2)CCN1 (configuration not stated) | -7.41%
CN(CCc1ncnn1-c1ccccc1Cl)C1CCS(=O)(=O)C1 (configuration not stated) | 9.53%
CCCC(C(=O)NC1CCN(S(C)(=O)=O)CC1)n1cccc1 (configuration not stated) | -3.71%
CC(C)CN1CC(C(=O)NCCc2c[nH]cn2)CC1=O (configuration not stated) | -3.62%
Cn1ccnc1SCCNC(=O)c1cc(S(N)(=O)=O)ccc1F | -3.45%
C[C@@H]1CN(C(=O)CCc2cnn(C)c2)C[C@@]1(O)C1CCC1 | -11.4%
CCC(C(=O)N(C)Cc1cc(COC)[nH]n1)n1cccn1 (configuration not stated) | -5.89%
COCCn1ccnc1C1CCN(C(=O)c2cccc(COC)n2)CC1 | 1.62%
N#CC1(C(=O)N2C[C@H](Nc3ncccn3)[C@@H](C3CC3)C2)CCOCC1 | 5.44%
CC(=O)N1CCN(c2cc(-n3cnc(C)c3C)nc(C)n2)CC1 | 0.727%
Cc1cccnc1[C@H](C)NC(=O)Cc1cc2c(cc1Cl)OCCO2 | -8.26%
CCCC1(CO)CCCN(c2ncccc2F)C1 (configuration not stated) | -6.83%
O=C(Cc1cccc(F)c1)NCCCNC(=O)c1cccc(O)c1 | 1.06%
Cc1ccc(-c2nnc(CN3CCCCC3Cn3cncn3)o2)cc1 (configuration not stated) | 3.84%
CCC1CN(C(=O)CN2CCN(c3nccc(OC)n3)CC2)CCO1 (configuration not stated) | -6.21%
CCc1nnc2n1CCN(Cc1csc(NC(C)=O)n1)C2 | -1.45%
COc1ccc(CNCC2CCN(c3ccccc3OC)C2)cc1O (configuration not stated) | -8.54%
Cc1cccc(-c2ccc(C(=O)NCC3CCCO3)c(=O)[nH]2)c1 (configuration not stated) | -7.36%
CCN1CCN(C(=O)COCc2cccc(OC)c2)CC1 | -11.5%
Cn1ncc2c(=O)[nH]c(CN3CCCC3c3cccc(F)c3)nc21 (configuration not stated) | -9.14%

SMILES | cytotoxicity at 10 µM
Cc1cnn(CC2CCCN2C(=O)c2sccc2-n2cnnn2)c1 (configuration not stated) | -15%
CCCc1noc2ncc(C(=O)N3CCCC3c3cnn(C)c3)cc12 (configuration not stated) | -11.9%
Cc1ccc(NC2CCN(C(=O)COc3ccccc3)CC2)nn1 | -3.25%
Cc1ccc(NC2CCN(C(=O)COC3CCCC3)CC2)nn1 | 2.31%
O=C(NCc1ccccc1)NCC(O)c1cccc(F)c1 (configuration not stated) | -5.09%
CCN(Cc1nc2c(cnn2C)c(=O)[nH]1)Cc1ccccc1Cl | -22.7%
CSC(C)C(=O)NCc1ccc(-n2cncn2)nc1 (configuration not stated) | 3.28%
COc1ccc(CCC(=O)N2CCCC2Cn2cc(C)cn2)cc1F (configuration not stated) | 2.36%
COc1ccc(-c2cc(C3CCNCC3)nc(C)n2)cc1 | 10.2%
Cn1ncc2c1C(COCC1CC1)N(Cc1ccoc1)CC2 (configuration not stated) | 1.04%
O=S(=O)(C1CC1)N1CCO[C@H]2[C@@H](Oc3ncccc3F)CC[C@@H]21 | 1.67%
c1cncc(N2CCC3(CCCN(c4ccncc4)C3)CC2)c1 | 1.84%
Cc1ccc(O[C@@H]2C[C@H]3CN(C(=O)c4cnccn4)CCN3C2)cc1 | 1.12%
O=C(c1ccnnc1)N1CC[C@]2(C[C@H](Oc3ncccc3F)CO2)C1 | 3.42%
Cc1cccc(CN2CCC3(CCCN(C(=O)N4CCCC4)C3)C2=O)n1 (configuration not stated) | 8.76%
O=C(C1CCCO1)N1CCc2ncnc(NC3CCC3)c2CC1 (configuration not stated) | -5.16%
O=C1[C@@H]2CC[C@@H](CN(Cc3nnc(C4CC4)o3)C2)N1Cc1cscn1 | 9.57%
Cc1oc(C(C)C)cc1C(=O)N1C[C@@H]2CC[C@H]1CN(c1ncccn1)C2 | -126%
O=C(CCn1cc(Cl)cn1)N1C[C@H]2CC[C@@H](C1)N(Cc1ccccn1)C2 | 7.15%
